Data reported in PubChem BioAssay.
Activity calls are given as the source filed them.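 Rule for the calls, unless noted: active = NADPH fluorescence slope more negative than the mean of all samples by about 3 SD, 99.7% confidence; inactive = the rest.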

Columns and labels:
[1] = inhibitors of TNFa-induced NFkB p65 translocation, primary screen, imaging, HUVEC, MLSMR starter and 10KST1 sets (AID 438;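 active = inhibition above 20% together with a positive visual image hit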;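 note: compound added about 3h40 before a 20 min TNFalpha stimulation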;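 for inhibition: signal is the nuclear over cytoplasmic p65 intensity ratio per well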); conditions: HUVEC TNFa-induced p65 nuclear translocation; cell count: measured here: nuclei count (cytotoxicity indicator), at 2.08 µM; inhibition: at 2 µM, stronger effect = higher value, 0% TNFa-plus-vehicle, 100% no-TNFa wells
[2] = inhibitors of mutant huntingtin aggregation, primary screen, imaging, exon1htt(103Q)mCFP cells, high-content imaging (AID 483;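 active = visual image review flags a hit and inhibition of aggregation exceeds 20%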;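 note: compound exposure lasted 3 days before fixation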;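 for nuclei count: percent of the per-plate median nuclei count of sample wells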); conditions: exon1htt(103Q)mCFP cell line, aggregate imaging, at 2 µM; inhibition of aggregation: stronger effect = higher value; nuclei count: measured here: cell count, toxicity
[3] = inhibitors of E-selectin induction by TNFa, primary screen, imaging, HUVEC, immunofluorescence, MLSMR starter and 10KST1 sets (AID 487;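 active = visually confirmed hit in the image check and inhibition above 20%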;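 for inhibition: signal is fraction of cell area covered by stained E-selectin grains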;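 for nuclei count: 100% = median nuclei count of all wells on the same plate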); conditions: HUVEC TNFalpha-induced E-selectin immunofluorescence imaging, at 2 µM; inhibition: stronger effect = higher value; nuclei count: measured here: cell number, toxicity
[4] = target: Voltage-gated potassium channel subunit beta-2 (Rattus norvegicus) (UniProt P62483); assay: KvBeta enzyme negative modulators, primary screen, biochemical, NADPH fluorescence (AID 622;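 active = fluorescence slope higher than the sample average by over 3 SD, cut at about -0.22 in these data, passing the limit was not always enough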;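 note: slope of raw intensity against log time taken from 70 to 1610 s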); conditions: recombinant KvBeta, 4-cyanobenzaldehyde reduction, at 10 µM, stronger effect = higher value
[5] = target: Voltage-gated potassium channel subunit beta-2 (Rattus norvegicus) (UniProt P62483); assay: KvBeta positive modulators, primary screen, biochemical, NADPH fluorescence (AID 623); conditions: Recombinant KvBeta, NADPH fluorescence decrease slope, 10 min; at 10 µM; stronger effect = lower value;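 note: fluorescence intensity change per second fitted from 20 to 320 s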
[6] = target: Muscarinic acetylcholine receptor M4 (Homo sapiens) (UniProt P08173); assay: compounds altering M4/GIRK thallium flux, either direction, primary screen, M4 allosteric agonist project, cell-based, HEK293 M4/GIRK, BTC-AM (AID 625;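 active = fluorescence slope after compound addition differing from the mean of all tested samples at 99.7% confidence, mostly higher but some lower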;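 note: thallium influx through GIRK channels coupled to M4 in HEK293 cells with BTC-AM dye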); conditions: at 10 µM, actives lie on both sides
Method in brief: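 Assay system: HEK293 cells with M4 receptor and GIRK channels / Controls: carbachol and DMSO controls / Schedule: 1 h dye loading, 2 min kinetic read / Technique: kinetic fluorescence with BTC-AM dye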

[7] = inhibitors of Sendai virus-induced IRF3 signaling, primary screen, TLR/RLR signaling modifier project, cell-based, Sendai virus stimulus, luciferase, 10K MLSCN set (AID 602276;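 active = inhibition at or above 50% at 10 µM; inactive = inhibition below 50%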;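 note: firefly luciferase from ISG56 promoter only with Renilla not read in this screen; 0% = Sendai virus plus DMSO and 100% = medium plus DMSO without virus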); conditions: HEK293 RL24 IRF3 luciferase reporter, at 10 µM, stronger effect = higher value
[8] = inhibitors of poly I:C-induced TLR3 signaling, primary screen, cell-based, poly I:C stimulus, luciferase, 10K MLSCN set (AID 602277;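 active = inhibition of the reporter signal at or above 50%; inactive = inhibition below 50%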); conditions: HEK293-TLR3 RL24 IRF3 luciferase reporter, at 10 µM, stronger effect = higher value

Voltage-gated potassium channel subunit beta-2 (Rattus norvegicus), sequence (P62483 whole entry, looked up): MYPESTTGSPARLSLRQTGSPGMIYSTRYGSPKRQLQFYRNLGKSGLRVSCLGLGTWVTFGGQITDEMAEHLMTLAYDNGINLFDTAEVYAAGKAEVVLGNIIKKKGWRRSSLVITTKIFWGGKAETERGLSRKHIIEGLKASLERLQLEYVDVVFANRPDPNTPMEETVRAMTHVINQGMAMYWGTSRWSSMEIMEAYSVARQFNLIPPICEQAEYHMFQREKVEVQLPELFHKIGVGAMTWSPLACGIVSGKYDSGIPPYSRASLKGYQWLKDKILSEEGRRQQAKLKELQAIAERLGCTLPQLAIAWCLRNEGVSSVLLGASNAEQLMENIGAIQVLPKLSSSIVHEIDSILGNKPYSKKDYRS
Muscarinic acetylcholine receptor M4 (Homo sapiens), sequence (P08173 whole entry, looked up): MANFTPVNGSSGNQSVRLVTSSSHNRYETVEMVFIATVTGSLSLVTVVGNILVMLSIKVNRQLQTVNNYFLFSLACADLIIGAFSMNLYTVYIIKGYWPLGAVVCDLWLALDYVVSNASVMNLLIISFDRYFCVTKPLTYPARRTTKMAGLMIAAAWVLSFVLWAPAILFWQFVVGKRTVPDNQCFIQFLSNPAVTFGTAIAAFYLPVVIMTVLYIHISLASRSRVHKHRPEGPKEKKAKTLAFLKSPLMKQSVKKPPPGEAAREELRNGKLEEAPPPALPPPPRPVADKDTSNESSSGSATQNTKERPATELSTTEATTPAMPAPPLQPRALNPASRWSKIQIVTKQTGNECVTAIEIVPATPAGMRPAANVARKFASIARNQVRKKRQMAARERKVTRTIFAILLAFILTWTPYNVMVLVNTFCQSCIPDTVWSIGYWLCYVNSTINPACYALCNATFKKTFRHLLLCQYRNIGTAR

| Compound | cell count [1] | inhibition [1] | inhibition of aggregation [2] | nuclei count [2] | inhibition [3] | nuclei count [3] | fluorescence slope [4] | NADPH fluorescence slope [5] | fluorescence slope [6] | inhibition [7] | inhibition [8] |
| --- | --- | --- | --- | --- | --- | --- | --- | --- | --- | --- | --- |
| CCCCC(CC)Cn1c2nc3ccccc3nc2c2c(=N)oc(C)nc21 (centres undefined) | 624 | 15.7% (inactive) | 23.1% (inactive) | 64.9% | -5.3% (inactive) | 97.3% | -0.196 (inactive) | 4.4e-06 (inactive) | 0.00498 (inactive) | 16.1% (inactive) | 15.4% (inactive) |
| Cn1c(COc2ccccc2)nnc1SCC(=O)Nc1ccc(N2CCOCC2)c(Cl)c1 | 497 | -6.9% (inactive) | -10.9% (inactive) | 102% | -6.4% (inactive) | 102% | -0.477 (inactive) | -6.6e-05 (inactive) | 0.00548 (inactive) | 13.5% (inactive) | 17.5% (inactive) |
| O=C(Nc1c(-c2ccccc2)nc2ccccn12)c1ccco1 | 466 | -7.2% (inactive) | 8.4% (inactive) | 103% | 13.2% (inactive) | 109% | -0.56 (inactive) | 4.7e-05 (inactive) | 0.00475 (inactive) | -7.17% (inactive) | -12.7% (inactive) |
| C/C(=C(\C#N)C(=O)NCCCN1CCOCC1)N(C)C | 475 | -11.2% (inactive) | 20.1% (inactive) | 75.2% | -96.7% (inactive) | 115% | -0.581 (inactive) | -1.9e-05 (inactive) | 0.0035 (inactive) | 1.58% (inactive) | -2.64% (inactive) |
| O=C(NCc1cccs1)C(Cc1ccccc1)NS(=O)(=O)c1cccs1 (centres undefined) | 469 | -1.7% (inactive) | 0% (inactive) | 108% | -26.1% (inactive) | 111% | -0.437 (inactive) | -0.000238 (active) | 0.00454 (inactive) | 14.7% (inactive) | 15.2% (inactive) |
| C=Cn1c(C(=O)O)cc(CC)c1-c1ccccc1 | 642 | -12.5% (inactive) | -22.8% (inactive) | 107% | -51.5% (inactive) | 112% | -0.55 (inactive) | -4.3e-05 (inactive) | 0.00458 (inactive) | 10.9% (inactive) | 9.07% (inactive) |
| CN(CC(=O)N1CCN(c2ccccn2)CC1)S(=O)(=O)c1ccc2ccccc2c1 | 395 | 0.9% (inactive) | 1.9% (inactive) | 115% | -109% (inactive) | 119% | -0.478 (inactive) | -7e-05 (inactive) | 0.00469 (inactive) | 4.05% (inactive) | 4.08% (inactive) |
| COC(=O)COc1nc(C)c(Br)c(OC)n1 | 367 | 2.4% (inactive) | -14% (inactive) | 96.9% | -89.5% (inactive) | 110% | -0.615 (inactive) | -1.6e-05 (inactive) | 0.00344 (inactive) | 15.8% (inactive) | 17.1% (inactive) |
| Cn1c(=O)c2ccccc2n(Cc2ccccc2F)c1=O | 254 | -8.1% (inactive) | 8.7% (inactive) | 74.6% | -51.8% (inactive) | 73.9% | -0.451 (inactive) | -7.1e-05 (inactive) | 0.00416 (inactive) | 1.3% (inactive) | 65.6% (active) |
| CN1CCc2nc(SCC(=O)Nc3ccc(F)cc3)c(C#N)cc2C1 | 646 | -14.8% (inactive) | -16.9% (inactive) | 101% | -75.1% (inactive) | 101% | -0.456 (inactive) | 0.000133 (inactive) | 0.00558 (inactive) | -24.5% (inactive) | -52.9% (inactive) |
| Cc1c(Cc2ccccc2)sc(N)c1C(N)=O | 335 | -13% (inactive) | -0.8% (inactive) | 115% | -32.2% (inactive) | 113% | -0.574 (inactive) | -2.6e-06 (inactive) | 0.00569 (inactive) | 9.38% (inactive) | 10.8% (inactive) |
| Cc1oc2c(CN3CCCC3)c(O)ccc2c(=O)c1-c1ccccc1 | 243 | 3.8% (inactive) | 6.5% (inactive) | 96.3% | -46% (inactive) | 97.7% | -0.0276 (active) | 8.9e-06 (inactive) | 0.00581 (inactive) | 14% (inactive) | 24.5% (inactive) |
| COc1ccc2c(-c3cccnc3)cc(=O)[nH]c2c1 | 363 | 4.3% (inactive) | -5.5% (inactive) | 84.5% | 36.3% (inactive) | 79.4% | -0.39 (inactive) | -9.1e-05 (inactive) | 0.00553 (inactive) | 13.4% (inactive) | 26.1% (inactive) |
| CCOc1cc(C)c(C(C)C)cc1S(=O)(=O)N1CCN(C)CC1 | 775 | -2.4% (inactive) | 19% (inactive) | 93.4% | -3% (inactive) | 112% | -0.475 (inactive) | 1.9e-05 (inactive) | 0.00438 (inactive) | -9.48% (inactive) | -5.37% (inactive) |
| CC(=O)NC1(c2nnnn2CCOC(=O)Nc2ccc(Cl)cc2)CCCCC1 | 559 | -12.5% (inactive) | 2.9% (inactive) | 84.6% | -23.9% (inactive) | 91.3% | -0.513 (inactive) | -0.000175 (inactive) | 0.0035 (inactive) | 9.27% (inactive) | 8.82% (inactive) |
| O=C(CCSc1nnc(-c2ccncc2)o1)Nc1ccccc1 | 680 | -3.9% (inactive) | 1% (inactive) | 107% | -26.7% (inactive) | 114% | -0.512 (inactive) | -6.6e-05 (inactive) | 0.0061 (inactive) | 1.76% (inactive) | 12.2% (inactive) |
| CCn1nnnc1SCC(=O)Nc1nnc(C(C)C)s1 | 324 | -3% (inactive) | 21.9% (inactive) | 96.2% | 1% (inactive) | 116% | -0.361 (inactive) | -4.7e-05 (inactive) | 0.0049 (inactive) | 5.57% (inactive) | -1.53% (inactive) |
| O=C(CCCn1ncn2c(cc3occc32)c1=O)N1CCc2ccccc2C1 | 363 | -0.7% (inactive) | 4.2% (inactive) | 93.3% | -81.7% (inactive) | 101% | -0.484 (inactive) | -0.00018 (inactive) | 0.00605 (inactive) | 8.38% (inactive) | 8.89% (inactive) |
| O=C(CN1CCOCC1)Nc1cccc(C(=O)Nc2cccc(C(F)(F)F)c2)c1 | 199 | 4.3% (inactive) | 12.5% (inactive) | 90.7% | 1.6% (inactive) | 89.1% | -0.574 (inactive) | -6e-05 (inactive) | 0.0065 (inactive) | 7.38% (inactive) | -4.66% (inactive) |
